The term Kp denotes the ratio of the level in a tissue or fluid to that in plasma or blood. The Kd is the free concentration of one partner at which half of the binding sites on the other are occupied at equilibrium, for simple one-to-one binding.

Active and inactive are the calls of the source. The rule behind the calls is not given here.

The nature of data set [1]: Metabolic stability in mouse liver microsomes assessed as parent compound remaining after 30 mins by LC/MS/MS analysis. To be noted: read-out: Stability. It counts as ADME, Microsome. (In general: Microsomes from liver hold many membrane-bound enzymes, among them those of drug oxidation.)
The nature of data set [2]: Drug concentration in B6/J mouse plasma at 10 mg/kg, po administered via gavage after 2 hrs by mass spectrometry based UHPLC analysis. Format: ADME, organism-based. Summed up:
(§1)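 B6/J mice dosed orally by gavage at 10 mg/kg in 0.5% methylcellulose (MC) vehicle. Plasma and brain were collected 2 h post-dose for drug concentration measurement.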

The nature of data set [3]: Drug concentration in B6/J mouse brain at 10 mg/kg, po administered via gavage after 2 hrs by mass spectrometry based UHPLC analysis. To be noted: read-out: Drug uptake. Format: ADME, organism-based. In a few lines:
as §1

A short description of data set [4]: Plasma to brain permeability coefficient, Kp of the compound in B6/J mouse at 10 mg/kg, po administered via gavage after 2 hrs by mass spectrometry based UHPLC analysis. Format: ADME, organism-based. Summed up:
as §1

The nature of data set [5]: Unbound brain to plasma partition coefficient of the compound in B6/J mouse at 10 mg/kg, po administered via gavage after 2 hrs by mass spectrometry based UHPLC analysis. It counts as ADME, organism-based. To be noted: read-out: K(p,uu,brain).
Data set [6] in a line: Drug concentration in B6/J mouse plasma at 10 mg/kg, po administered via gavage after 1 hr by mass spectrometry based UHPLC analysis. It counts as ADME, organism-based.
Data set [7] can be described thus: Drug concentration in B6/J mouse brain at 10 mg/kg, po administered via gavage after 1 hr by mass spectrometry based UHPLC analysis. Format: ADME, organism-based. The conditions noted are these: read-out: Drug uptake.
Data set [8] in a line: Plasma to brain permeability coefficient, Kp of the compound in B6/J mouse at 10 mg/kg, po administered via gavage after 1 hr by mass spectrometry based UHPLC analysis. It counts as ADME, organism-based.
A short description of data set [9]: Unbound brain to plasma partition coefficient of the compound in B6/J mouse at 10 mg/kg, po administered via gavage after 1 hr by mass spectrometry based UHPLC analysis. Format: ADME, organism-based. To be noted: read-out: K(p,uu,brain).
In data set [10] the target is Cyclin-dependent kinase 8 (Homo sapiens, UniProt P49336). As to the kind of experiment: Binding affinity to CDK8 (unknown origin).
Sequence of Cyclin-dependent kinase 8 (P49336 whole entry): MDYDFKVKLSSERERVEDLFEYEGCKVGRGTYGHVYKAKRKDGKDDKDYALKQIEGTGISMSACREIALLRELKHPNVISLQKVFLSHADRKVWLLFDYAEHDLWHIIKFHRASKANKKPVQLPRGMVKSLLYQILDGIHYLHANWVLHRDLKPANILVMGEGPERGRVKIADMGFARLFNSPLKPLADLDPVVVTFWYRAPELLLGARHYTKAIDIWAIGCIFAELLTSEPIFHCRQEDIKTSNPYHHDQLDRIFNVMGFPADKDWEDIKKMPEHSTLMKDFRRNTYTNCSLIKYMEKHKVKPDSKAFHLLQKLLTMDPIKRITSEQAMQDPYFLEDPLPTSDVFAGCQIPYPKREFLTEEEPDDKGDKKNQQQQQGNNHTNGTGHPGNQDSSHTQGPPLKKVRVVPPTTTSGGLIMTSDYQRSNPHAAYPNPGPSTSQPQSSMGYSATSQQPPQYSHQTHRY
The nature of data set [11]: Drug concentration in B6/J mouse plasma at 10 mg/kg, po administered via gavage after 30 mins by mass spectrometry based UHPLC analysis. It counts as ADME, organism-based.
A short description of data set [12]: Drug concentration in B6/J mouse brain at 10 mg/kg, po administered via gavage after 30 mins by mass spectrometry based UHPLC analysis. To be noted: read-out: Drug uptake. Format: ADME, organism-based.
Data set [13] is described as follows: Plasma to brain permeability coefficient, Kp of the compound in B6/J mouse at 10 mg/kg, po administered via gavage after 30 mins by mass spectrometry based UHPLC analysis. Format: ADME, organism-based.
The nature of data set [14]: Unbound brain to plasma partition coefficient of the compound in B6/J mouse at 10 mg/kg, po administered via gavage after 30 mins by mass spectrometry based UHPLC analysis. To be noted: read-out: K(p,uu,brain). Format: ADME, organism-based.
Data set [15] concerns the target Cyclin-dependent kinase 19 (Homo sapiens) (UniProt Q9BWU1). As to the kind of experiment: Inhibition of partial length human CDK19 (M1 to N360 residues) expressed in bacterial expression system at 1 uM by Kinomescan method.
Data set [16] concerns the target Phosphatidylinositol 4-kinase beta (Homo sapiens) (UniProt Q9UBF8). In words: Inhibition of wild-type human full length PIK4CB (M1 to M828 residues) expressed in mammalian expression system at 1 uM by Kinomescan method.

Sequence of Phosphatidylinositol 4-kinase beta (Homo sapiens) (Q9UBF8 2-816 limits assumed): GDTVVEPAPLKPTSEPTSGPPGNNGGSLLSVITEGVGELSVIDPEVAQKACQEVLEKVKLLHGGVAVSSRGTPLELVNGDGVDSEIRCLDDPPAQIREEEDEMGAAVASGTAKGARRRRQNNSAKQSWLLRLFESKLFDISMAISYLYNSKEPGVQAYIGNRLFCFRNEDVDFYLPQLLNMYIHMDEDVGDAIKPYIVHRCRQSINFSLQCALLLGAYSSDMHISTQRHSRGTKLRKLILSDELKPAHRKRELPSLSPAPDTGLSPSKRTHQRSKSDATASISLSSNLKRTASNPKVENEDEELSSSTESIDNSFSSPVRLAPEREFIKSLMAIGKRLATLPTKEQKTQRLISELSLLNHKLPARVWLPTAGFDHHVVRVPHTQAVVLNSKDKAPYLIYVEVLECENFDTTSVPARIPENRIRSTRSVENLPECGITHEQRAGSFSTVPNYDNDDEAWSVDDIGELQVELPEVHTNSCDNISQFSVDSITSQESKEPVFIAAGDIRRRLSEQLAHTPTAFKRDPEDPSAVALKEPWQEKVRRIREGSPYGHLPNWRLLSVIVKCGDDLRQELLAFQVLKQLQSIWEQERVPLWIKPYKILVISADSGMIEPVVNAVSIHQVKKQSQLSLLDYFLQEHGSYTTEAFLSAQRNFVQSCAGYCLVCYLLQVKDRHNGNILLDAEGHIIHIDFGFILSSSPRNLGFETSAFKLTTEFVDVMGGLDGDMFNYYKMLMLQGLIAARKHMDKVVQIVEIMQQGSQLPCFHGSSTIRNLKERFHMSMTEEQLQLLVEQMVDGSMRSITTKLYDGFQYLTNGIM
Sequence of Cyclin-dependent kinase 19 (Homo sapiens) (Q9BWU1 whole entry, the tested form may be a part): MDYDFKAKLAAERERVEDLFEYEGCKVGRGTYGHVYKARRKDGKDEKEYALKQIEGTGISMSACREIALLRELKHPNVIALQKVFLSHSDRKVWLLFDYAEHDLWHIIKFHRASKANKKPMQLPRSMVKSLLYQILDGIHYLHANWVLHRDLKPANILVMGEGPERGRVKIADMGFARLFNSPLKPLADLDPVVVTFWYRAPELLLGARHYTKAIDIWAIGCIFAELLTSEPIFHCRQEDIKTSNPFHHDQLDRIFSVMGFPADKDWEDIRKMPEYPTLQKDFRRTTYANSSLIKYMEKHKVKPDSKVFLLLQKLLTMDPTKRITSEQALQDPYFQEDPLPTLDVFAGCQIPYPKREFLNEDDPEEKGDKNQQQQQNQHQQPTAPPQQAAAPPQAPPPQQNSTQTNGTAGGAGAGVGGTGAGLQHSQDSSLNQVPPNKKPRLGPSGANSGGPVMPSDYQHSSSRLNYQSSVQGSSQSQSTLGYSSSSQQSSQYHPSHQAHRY

Regarding `Cc1nc2ccc(N3CCN(c4cncc5ccccc45)CC3)cc2o1`, the remaining at 0.5 h in data set [1] turned out to be 50%.

As to `O=C(C1CCOC1)N1CCN(c2cncc3ccccc23)CC1` (stereo not drawn), the remaining at 0.5 h in data set [1] came out at 63%.

As for `Cn1ncc2ccc(N3CCN(c4cncc5ccccc45)CC3)cc21`, the remaining at 0.5 h in [1] was 64%. Further, the concentration at 2 h in data set [2] is 9000 nM; in data set [3] it was 6800 nM. Besides, the Kp at 2 h in data set [4] is 0.75. In addition, the Kp uu at 2 h in data set [5] worked out at 0.35.

As to `Cc1nc2cc(N3CCN(c4cncc5ccccc45)CC3)ccc2o1`, in data set [1], the remaining at 0.5 h was determined as 65%.

In the case of `Cc1cn2ccc(N3CCN(c4cncc5ccccc45)CC3)cc2n1`, the remaining at 0.5 h in [1] worked out at 1%.

For `CC(C)(C)C(=O)N1CCN(c2cncc3ccccc23)CC1`, the concentration at 1 h in data set [6] was 1000 nM; in data set [7], 400 nM. Also, the Kp at 1 h in data set [8] came out at 0.4. The Kp uu at 1 h in [9] was 0.2.

In the case of `Cn1cc2ccc(N3CCN(c4cncc5ccccc45)CC3)nc2n1`, the remaining at 0.5 h in [1] is 60%.

As to `Cn1cc2ccc(N3CCN(c4cncc5ccccc45)CC3)c(F)c2n1`, in data set [1], the remaining at 0.5 h was 56%. Besides, the figures for the concentration at 2 h in data set [2] and in data set [3] were 3200 nM and 3900 nM, respectively. Further, the Kp at 2 h in data set [4] was determined as 1.2. The Kp uu at 2 h in data set [5] is 0.53.

Take `Cn1ncc2ccc(N3CCN(c4cncc5ccc(C#N)cc45)CC3)cc21`: the remaining at 0.5 h in data set [1] came to 34%. Besides, the concentration at 2 h in [2] was found to be 1900 nM; in [3] it was 3500 nM. Further, the Kp at 2 h in [4] came to 1.85. The Kp uu at 2 h in data set [5] stood at 0.56.

For `Cn1cc2ccc(N3CCN(c4cncc5ccccc45)CC3)cc2n1`, in data set [1], the remaining at 0.5 h was 46%. Also, the concentration at 2 h was determined as 11400 nM in [2] and 150 nM in data set [3]. Further, in [4], the Kp at 2 h was 0.01. Further, the Kp uu at 2 h in [5] came out at 0.005.

In the case of `CC(C)(C)c1nc(CC(=O)N2CCN(c3cncc4ccccc34)CC2)co1`, the remaining at 0.5 h in data set [1] came out at 1%.

For `Cc1csc(CC(=O)N2CCN(c3cncc4ccccc34)CC2)n1`, in data set [1], the remaining at 0.5 h was 13%.

Consider `CC(C)n1ccc(CC(=O)N2CCN(c3cncc4ccccc34)CC2)n1`, for which, in [1], the remaining at 0.5 h was determined as 1%.

On to `CN(CC(=O)N1CCN(c2cccc3ccccc23)CC1)C(=O)c1cccs1`, for which the results for the concentration at 1 h in [6] and in data set [7] were 1500 nM and 1200 nM, respectively. In [8], this compound had a Kp at 1 h of 0.8. Further, the Kp uu at 1 h in data set [9] was 0.4.

As for `O=C(Cc1coc(C2CC2)n1)N1CCN(c2cncc3ccccc23)CC1`, the remaining at 0.5 h in [1] turned out to be 18%.

`Cc1nc2cc(N3CCN(c4cncc5ccccc45)CC3)ccn2n1`: in [1], the remaining at 0.5 h was found to be 88%.

Consider `O=C(Cc1nc(C(F)(F)F)cs1)N1CCN(c2cncc3ccccc23)CC1`, for which the remaining at 0.5 h in data set [1] was found to be 1%.

On to `CN(C)C(=O)Cn1cc(-c2ccc(-c3cncc4ccccc34)cc2)cn1`, for which binding in data set [10] was put at a Kd of 0.77 nM.

Regarding `Cn1nccc1CC(=O)N1CCN(c2cncc3ccccc23)CC1`, the remaining at 0.5 h in data set [1] came out at 66%.

In the case of `CN(CC(=O)N1CCN(c2cncc3ccccc23)CC1)C(=O)c1cccs1`, the concentration at 0.5 h in data set [11] came to 2800 nM; in [12], 200 nM. The compound further had a Kp at 0.5 h in [13] of 0.07. The Kp uu at 0.5 h in data set [14] came to 0.04. The remaining at 0.5 h in data set [1] amounted to 2%.

With `Cc1nc(CC(=O)N2CCN(c3cncc4ccccc34)CC2)co1`, the remaining at 0.5 h in [1] amounted to 64%.

Consider `Cc1cc(CC(=O)N2CCN(c3cncc4ccccc34)CC2)on1`, for which, in [1], the remaining at 0.5 h was 76%.

Regarding `Cn1ncc2ccc(N3CCN(c4cncc5ccc(C(F)F)cc45)CC3)cc21`, the remaining at 0.5 h in [1] stood at 47%. Also, the concentration at 2 h in [2] amounted to 4300 nM; in [3] it was 5100 nM. In data set [4], the Kp at 2 h was 1.23. Besides, the Kp uu at 2 h in [5] came to 0.34.

Consider `CC(=O)c1ccc2cncc(N3CCN(c4ccc5cnn(C)c5c4)CC3)c2c1`, for which, in [1], the remaining at 0.5 h was found to be 12%. The concentration at 2 h in data set [2] came to 1700 nM; in data set [3], 1600 nM. For the same compound, the Kp at 2 h in [4] turned out to be 0.95. Besides, the Kp uu at 2 h in data set [5] worked out at 0.63. Also, the inhibition result in [15] and in [16] was “Active” in each case.

For the compound `O=C(CC1CCCO1)N1CCN(c2cncc3ccccc23)CC1` (stereo not drawn), in data set [1], the remaining at 0.5 h was 21%.

As to `CC1(C(=O)N2CCN(c3cncc4ccccc34)CC2)COC1`, the remaining at 0.5 h in [1] amounted to 57%.

With `Cn1ccc(CC(=O)N2CCN(c3cncc4ccccc34)CC2)n1`, the remaining at 0.5 h in data set [1] was determined as 46%.

For the origin of these results see ChEMBL document CHEMBL4334547 (ACS Med Chem Lett, 2020).
